Reference: article PMC3806060 (Journal of medicinal chemistry, 2013)
Entries after “also recorded” stand apart in the source; their conditions may differ. Where two headings read alike, the source gives them in different places.

Legend:
Mcl-1 = Mcl-1 (Homo sapiens, UniProt Q07820); assay: FP based competitive binding assay, Mcl-1; details: at concentrations as high as 2 μM
[1] = system: small-cell lung cancer cell lines; assay type: cell-based, Human; details: for IC50: Homo sapiens
Outline: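 H146, H1963, H187 and H1417 small-cell lung cancer lines were maintained in RPMI-1640 with 10% FBS. Cells were exposed to various concentrations of test compound for 4 days. WST-8 was added for a further 1–2 h and absorbance read at 450 nm. IC50 was calculated against untreated cells, with at least three independent experiments per line.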

H146 xenograft tumors = assay: Western blot of H146 xenograft tumor tissue for cleavage of PARP and caspase-3; assay type: in vivo, SCID mice; details: single dose 15 mg/kg i.v., 3 and 6 h time points
Outline: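 SCID mice carried subcutaneous H146 xenografts (5 × 10^6 cells with Matrigel) of approximately 100 mm3. They received a single 15 mg/kg i.v. dose of test compound or vehicle. Tumors were harvested at 3, 6 or 24 h, and western blot measured total and cleaved PARP and caspase-3.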

[2] = system: H146 small-cell lung cancer xenograft; assay: Antitumor efficacy in the H146 xenograft tumor model; assay type: in vivo, SCID mice; details: for Antitumor activity / Tumor regression: daily, 5 days a week for 2 weeks
Outline: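 Subcutaneous dorsal xenografts in SCID mice: 5 × 10^6 H146 cells with Matrigel, one tumor per mouse. At 100–150 mm3 (mean 126 mm3), animals randomized into groups of 8. Vehicle or test compound given i.v. at 15 mg/kg, daily, 5 days/week for 2 weeks. Tumor size and body weight measured 3×/week during and 2×/week after dosing. Data are mean tumor volume ± SEM; two-way ANOVA and unpaired two-tailed t test, P < 0.05.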

[3] = system: H146 small-cell lung cancer cell line; assay: Cell growth inhibition assay; assay type: cell-based, Human; details: for Cellular activity in H146: at 1 μM; for Times less potent than compound 5 in H146 cell growth inhibition: versus 5; for Times less potent than compound 28 in H146 cell growth inhibition: versus 28
Bcl-2 = Bcl-2 (Homo sapiens, UniProt P10415); assay: FP based competitive binding assay, Bcl-2; details: versus 4
Chain of Bcl-2 (P10415 whole entry): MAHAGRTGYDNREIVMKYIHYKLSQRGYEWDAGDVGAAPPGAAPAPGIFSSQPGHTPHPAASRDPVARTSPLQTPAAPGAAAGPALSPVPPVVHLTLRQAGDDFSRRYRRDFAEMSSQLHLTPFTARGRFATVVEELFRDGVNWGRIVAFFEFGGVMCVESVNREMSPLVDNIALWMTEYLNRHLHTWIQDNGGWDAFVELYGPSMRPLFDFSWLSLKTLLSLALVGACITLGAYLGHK

Chain of Mcl-1 (Q07820 whole entry): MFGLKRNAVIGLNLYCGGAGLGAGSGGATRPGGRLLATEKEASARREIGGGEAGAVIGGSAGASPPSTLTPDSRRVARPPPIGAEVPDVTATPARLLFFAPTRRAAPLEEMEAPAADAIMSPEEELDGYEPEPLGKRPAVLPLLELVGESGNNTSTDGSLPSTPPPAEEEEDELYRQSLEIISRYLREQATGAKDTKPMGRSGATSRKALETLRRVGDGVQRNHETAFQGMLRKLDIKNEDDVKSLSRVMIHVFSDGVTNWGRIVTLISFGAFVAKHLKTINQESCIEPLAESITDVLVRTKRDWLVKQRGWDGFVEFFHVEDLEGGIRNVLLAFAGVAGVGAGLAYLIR

## Cc1c(C(=O)NS(C)(=O)=O)c(-c2cccc(N3CCN(c4ccc(NS(=O)(=O)c5ccc(N[C@H](CCN(C)C)CSc6ccccc6)c([N+](=O)[O-])c5)cc4)CC3)c2)c(-c2ccc(Cl)cc2)n1C(C)C [Compound 32, (R)-5-(4-Chlorophenyl)-4-(3-(4-(4-(4-(4-(dimethylamino)-1-(phenylthio)butan-2-ylamino)-3-nitrophenylsulfonamido)phenyl)piperazin-1-yl)phenyl)-1-isopropyl-2-methyl-N-(methylsulfonyl)-1H-pyrrole-3-carboxamide]
Mcl-1
  Binding to Mcl-1: no appreciable binding; also recorded: does not show any appreciable binding
[1]; read-out: IC50, cancer cell growth inhibition
  IC50: 1 to 2 nM
[1]; read-out: IC50, cell growth inhibition
  IC50: 1 to 2.3 nM
[1]; versus 1, each of H1963, H187, H1417, based on IC50
  Times more potent than compound 1 in cell growth inhibition: > 50 times
[1]; versus 2, each of H1963, H187, H1417, based on IC50
  Times more potent than compound 2 in cell growth inhibition: > 10 times
H146 xenograft tumors
  Cleavage of PARP and caspase-3 in H146 tumor tissue: robust cleavage of PARP and caspase-3
[2]; 15 mg/kg i.v.
  Antitumor activity: strong antitumor activity
  Tumor regression: rapid, complete and durable tumor regression; also recorded: rapid, complete and persistent tumor regression
[2]; H146 xenograft efficacy study, 15 mg/kg i.v., during or after treatment
  Weight loss: < 5%
[2]; day 62, 18 days after end of treatment, 15 mg/kg i.v.
  Mice with measurable tumors, of 8 treated: none
[2]; day 117, 8 mice, 130 mm^3 at start of treatment (day 33)
  Average tumor size: 47 mm^3
[2]; day 117, 74 days after end of treatment, 8 mice, 15 mg/kg i.v.
  Mice without measurable tumors: 50%

## CN(C)CC[C@H](CSc1ccccc1)Nc1ccc(S(=O)(=O)Nc2ccc(N3CCN(c4cccc(-c5c(C(=O)O)c(C(F)(F)F)n(C)c5-c5ccc(Cl)cc5)c4)CC3)cc2)cc1[N+](=O)[O-] [Compound 16, (R)-5-(4-Chlorophenyl)-4-(3-(4-(4-(4-(4-(dimethylamino)-1-(phenylthio)butan-2-ylamino)-3-nitrophenylsulfonamido)phenyl)piperazin-1-yl)phenyl)-1-methyl-2-(trifluoromethyl)-1H-pyrrole-3-carboxylic acid]
[3]; versus 4
  Times less potent than compound 4 in H146 cell growth inhibition: 8 times

## CN(C)CC[C@H](CSc1ccccc1)Nc1ccc(S(=O)(=O)Nc2ccc(N3CCN(c4cccc(-c5c(C(=O)NS(C)(=O)=O)ncn5-c5ccc(Cl)cc5)c4)CC3)cc2)cc1[N+](=O)[O-] [Compound 23, (R)-1-(4-Chlorophenyl)-5-(3-(4-(4-(4-(4-(dimethylamino)-1-(phenylthio)butan-2-ylamino)-3-nitrophenylsulfonamido)phenyl)piperazin-1-yl)phenyl)-N-(methylsulfonyl)-1H-imidazole-4-carboxamide]
[3]
  Cellular activity in H146: minimal activity

## CCn1c(C)c(C(=O)NS(C)(=O)=O)c(-c2cccc(N3CCN(c4ccc(NS(=O)(=O)c5ccc(N[C@H](CCN(C)C)CSc6ccccc6)c([N+](=O)[O-])c5)cc4)CC3)c2)c1-c1ccc(Cl)cc1 [Compound 31, (R)-5-(4-Chlorophenyl)-4-(3-(4-(4-(4-(4-(dimethylamino)-1-(phenylthio)butan-2-ylamino)-3-nitrophenylsulfonamido)phenyl)piperazin-1-yl)phenyl)-1-ethyl-2-methyl-N-(methylsulfonyl)-1H-pyrrole-3-carboxamide]
Mcl-1
  Binding to Mcl-1: no appreciable binding
H146 xenograft tumors
  Cleavage of PARP and caspase-3 in H146 tumor tissue: robust cleavage of PARP and caspase-3
[2]; 15 mg/kg i.v.
  Antitumor activity: strong antitumor activity
  Tumor regression: partial tumor regression

## CN(C)CC[C@H](CSc1ccccc1)Nc1ccc(S(=O)(=O)Nc2ccc(N3CCN(c4cccc(-c5c(C(=O)O)nn(C)c5-c5ccc(Cl)cc5)c4)CC3)cc2)cc1[N+](=O)[O-] [Compound 25, (R)-5-(4-Chlorophenyl)-4-(3-(4-(4-(4-(4-(dimethylamino)-1-(phenylthio)butan-2-ylamino)-3-nitrophenylsulfonamido)phenyl)piperazin-1-yl)phenyl)-1-methyl-1H-pyrazole-3-carboxylic acid]
[3]
  Cellular activity in H146: minimal activity

## Cc1c(C(F)(F)F)c(-c2cccc(N3CCN(c4ccc(NS(=O)(=O)c5ccc(N[C@H](CCN(C)C)CSc6ccccc6)c([N+](=O)[O-])c5)cc4)CC3)c2)c(-c2ccc(Cl)cc2)n1C [Compound 14, (R)-N-(4-(4-(3-(2-(4-Chlorophenyl)-1,5-dimethyl-4-(trifluoromethyl)-1H-pyrrol-3-yl)phenyl)piperazin-1-yl)phenyl)-4-(4-(dimethylamino)-1-(phenylthio)butan-2-ylamino)-3-nitrobenzenesulfonamide]
Bcl-2
  Times less potent than compound 4 in binding to Bcl-2: 100 times
[3]; versus 4
  Times less potent than compound 4 in H146 cell growth inhibition: > 100 times

## CCCCn1c(C)c(C(=O)O)c(-c2cccc(N3CCN(c4ccc(NS(=O)(=O)c5ccc(N[C@H](CCN(C)C)CSc6ccccc6)c([N+](=O)[O-])c5)cc4)CC3)c2)c1-c1ccc(Cl)cc1 [Compound 30, (R)-1-Butyl-5-(4-chlorophenyl)-4-(3-(4-(4-(4-(4-(dimethylamino)-1-(phenylthio)butan-2-ylamino)-3-nitrophenylsulfonamido)phenyl)piperazin-1-yl)phenyl)-2-methyl-1H-pyrrole-3-carboxylic acid]
[3]
  Times less potent than compound 5 in H146 cell growth inhibition: > 5 times
  Times less potent than compound 28 in H146 cell growth inhibition: > 10 times

## CN(C)CC[C@H](CSc1ccccc1)Nc1ccc(S(=O)(=O)Nc2ccc(N3CCN(c4cccc(-c5c(C(=O)NS(C)(=O)=O)cnn5-c5ccc(Cl)cc5)c4)CC3)cc2)cc1[N+](=O)[O-] [Compound 24, (R)-1-(4-Chlorophenyl)-5-(3-(4-(4-(4-(4-(dimethylamino)-1-(phenylthio)butan-2-ylamino)-3-nitrophenylsulfonamido)phenyl)piperazin-1-yl)phenyl)-N-(methylsulfonyl)-1H-pyrazole-4-carboxamide]
[3]
  Cellular activity in H146: minimal activity

## Cc1c(C(=O)O)c(-c2cccc(N3CCN(c4ccc(NS(=O)(=O)c5ccc(N[C@H](CCN(C)C)CSc6ccccc6)c([N+](=O)[O-])c5)cc4)CC3)c2)c(-c2ccc(Cl)cc2)n1C(C)C [Compound 28]
[3]; versus 4
  Times more potent than compound 4 in H146 cell growth inhibition: 20 times

## Cc1c(Cl)c(-c2cccc(N3CCN(c4ccc(NS(=O)(=O)c5ccc(N[C@H](CCN(C)C)CSc6ccccc6)c([N+](=O)[O-])c5)cc4)CC3)c2)c(-c2ccc(Cl)cc2)n1C [Compound 13, (R)-N-(4-(4-(3-(4-Chloro-2-(4-chlorophenyl)-1,5-dimethyl-1H-pyrrol-3-yl)phenyl)piperazin-1-yl)phenyl)-4-(4-(dimethylamino)-1-(phenylthio)butan-2-ylamino)-3-nitrobenzenesulfonamide]
Bcl-2
  Times less potent than compound 4 in binding to Bcl-2: 100 times
[3]; versus 4
  Times less potent than compound 4 in H146 cell growth inhibition: > 100 times

## CCCn1c(C)c(C(=O)O)c(-c2cccc(N3CCN(c4ccc(NS(=O)(=O)c5ccc(N[C@H](CCN(C)C)CSc6ccccc6)c([N+](=O)[O-])c5)cc4)CC3)c2)c1-c1ccc(Cl)cc1 [Compound 29, (R)-5-(4-Chlorophenyl)-4-(3-(4-(4-(4-(4-(dimethylamino)-1-(phenylthio)butan-2-ylamino)-3-nitrophenylsulfonamido)phenyl)piperazin-1-yl)phenyl)-2-methyl-1-propyl-1H-pyrrole-3-carboxylic acid]
[3]
  Times less potent than compound 5 in H146 cell growth inhibition: > 5 times
  Times less potent than compound 28 in H146 cell growth inhibition: > 10 times

## Cc1c(C#N)c(-c2cccc(N3CCN(c4ccc(NS(=O)(=O)c5ccc(N[C@H](CCN(C)C)CSc6ccccc6)c([N+](=O)[O-])c5)cc4)CC3)c2)c(-c2ccc(Cl)cc2)n1C [Compound 15, (R)-N-(4-(4-(3-(2-(4-Chlorophenyl)-4-cyano-1,5-dimethyl-1H-pyrrol-3-yl)phenyl)piperazin-1-yl)phenyl)-4-(4-(dimethylamino)-1-(phenylthio)butan-2-ylamino)-3-nitrobenzenesulfonamide]
Bcl-2
  Times less potent than compound 4 in binding to Bcl-2: > 10 times
[3]; versus 4
  Times less potent than compound 4 in H146 cell growth inhibition: 8 times

## Cc1cc(-c2cccc(N3CCN(c4ccc(NS(=O)(=O)c5ccc(N[C@H](CCN(C)C)CSc6ccccc6)c([N+](=O)[O-])c5)cc4)CC3)c2)c(-c2ccc(Cl)cc2)n1C [Compound 7]
[3]; at concentrations as high as 10 μM
  Inhibition of cell growth in H146: completely inactive
